Published values from different studies.
Lines come from different studies, so protocols differ.
Read-out: cell growth or viability

CCN(Cc1c(F)cccc1F)c1ccc(CO)c(Cl)c1
inhibition (RBE; ATP luminescence; 46 µM; 72 h): 57%

COCCC(=O)Nc1ccccc1/N=c1\cc(-c2ccc3c(c2)OCO3)oc2ccccc12
inhibition (MDA-MB-468; CCK-8; 1 µM): 2.51%

OCc1ccc(-c2nn(Cc3ccccc3)c3ncccc23)o1
inhibition (RBE; ATP luminescence; 46 µM; 72 h): 51%

CN(C)CCNC(=O)c1ccc(-c2nc3ccc4[nH]ncc4c3c3c2CC(C)(C)CC3)cc1
GI50 (MV4-11; resazurin; 72 h): 0.08 µM

OCc1ccc(-c2nn(Cc3cncnc3)c3ccccc23)o1
inhibition (RBE; ATP luminescence; 46 µM; 72 h): 71%

O=C(Nc1ccc(Cl)cc1)C1CCCN(C(=O)c2cc(C(F)(F)F)cc(C(F)(F)F)c2)C1 (racemic)
viability (HBL1; ATP luminescence; 0.5 µM; 5 days): 98.8%

CN(C)CC1(NC(=O)c2ccc(-c3nc4ccc5[nH]ncc5c4c4c3CCCC4)cc2)CC1
GI50 (MV4-11; resazurin; 72 h): 0.536 µM

NCC(=O)Nc1ccccc1/N=c1\cc(-c2ccc3c(c2)OCO3)oc2c(N)cccc12
inhibition (MDA-MB-468; CCK-8; 1 µM): -4.61%

C[C@H](Nc1ccc2c(c1)OCCn1cc(N3C(=O)OC[C@H]3C(F)F)nc1-2)C(N)=O
EC50 (IM95; ATP luminescence; 5 days): 0.388 µM

Cc1n[nH]c2ccc3nc(-c4ccc(C(=O)NCCN(C)C)cc4)c4c(c3c12)CCCCC4
GI50 (MV4-11; resazurin; 72 h): 0.098 µM

C=C(NC(=O)C(=C)NC(=O)c1csc(C2=N[C@@H]3c4csc(n4)[C@H]4NC(=O)c5csc(n5)[C@H]([C@](C)(O)[C@@H](C)O)NC(=O)[C@H]5CSC(=N5)/C(=C/C)NC(=O)[C@H]([C@@H](C)O)NC(=O)c5csc(n5)[C@]3(CC2)NC(=O)[C@H](C)NC(=O)C(=C)NC(=O)[C@H](C)NC(=O)[C@H]([C@@H](C)CC)N[C@@H]2C=Cc3c([C@H](C)O)cc(nc3[C@H]2O)C(=O)O[C@@H]4C)n1)C(N)=O
EC50 (C4-2): 7.3 µM

CN(C)CCNC(=O)c1ccc(-c2nc3ccc4[nH]ncc4c3c3c2CCCC3)c(F)c1
GI50 (MV4-11; resazurin; 72 h): 0.127 µM

COc1ccc2/c(=N/c3ccccc3NC(=O)[C@@H](N)C(C)(C)C)cc(-c3ccc4c(c3)OCO4)oc2c1
inhibition (MDA-MB-468; CCK-8; 1 µM): 2.98%

O=C(Nc1cccc(Br)c1)c1cccc(S(=O)(=O)N2CCCCCC2)c1
viability (HBL1; ATP luminescence; 0.1 µM; 5 days): 134%

NCCC(=O)Nc1ccccc1/N=c1\cc(-c2ccc3oc(N)nc3c2)oc2ccccc12
inhibition (MDA-MB-468; CCK-8; 1 µM): 59.8%

O=C(NC1CC1)c1ccc(-c2nc3ccc4[nH]ncc4c3c3c2CCCC3)cc1
GI50 (MV4-11; resazurin; 72 h): 0.481 µM

Nc1nc2ccc(-c3c/c(=N\c4ccccc4NC(=O)C4CCNC4)c4ccccc4o3)cc2o1 (stereo not drawn)
inhibition (MDA-MB-468; CCK-8; 1 µM): 55.6%

CC(=O)OC[C@H]1O[C@@H](n2cnc(N)nc2=O)[C@H](OC(C)=O)[C@@H]1OC(C)=O
viability (HBL1; ATP luminescence; 0.5 µM; 5 days): 111%

OCc1ccc(-c2nn(Cc3cccc(F)c3)c3ccccc23)o1
inhibition (RBE; ATP luminescence; 46 µM; 72 h): 60%

O=C(CCCCCCC(=O)Nc1ccccc1)NO
viability (HBL1; ATP luminescence; 1 µM; 5 days): 10.7%

CCNc1nc2ccc(-c3c/c(=N\c4ccccc4NC(=O)CCN)c4ccccc4o3)cc2o1
inhibition (MDA-MB-468; CCK-8; 1 µM): 31.4%

O=C(/C=C/c1cccc(C(=O)NO)c1)NO
viability (HBL1; ATP luminescence; 0.5 µM; 5 days): 89.6%

OCc1ccc(-c2nn(Cc3ccccc3)c3ccncc23)o1
inhibition (RBE; ATP luminescence; 46 µM; 72 h): 47%

CN(C)CCNC(=O)c1ccc(-c2nc3ccc4[nH]ncc4c3c3c2CCCCC3)cc1
GI50 (MV4-11; resazurin; 72 h): 0.025 µM

O=C(NO)c1ccc(CC(=O)N(CCO)c2ccccc2)cc1
viability (HBL1; ATP luminescence; 0.1 µM; 5 days): 103%

CC1c2ccccc2CCN1c1ccc(CO)c(Cl)c1 (stereo not drawn)
inhibition (RBE; ATP luminescence; 46 µM; 72 h): 91%

Cc1n[nH]c2ccc3nc(-c4ccc(C(=O)NCCN(C)C)cc4F)c4c(c3c12)CCCCC4
GI50 (MV4-11; resazurin; 72 h): 0.088 µM

CCN(Cc1cccc(C)c1)c1ccc(CO)c(Cl)c1
inhibition (RBE; ATP luminescence; 46 µM; 72 h): 85%

O=C(Nc1nccs1)c1ccc(-c2nc3ccc4[nH]ncc4c3c3c2CCCC3)cc1
GI50 (MV4-11; resazurin; 72 h): 0.743 µM

C[C@H](N)C(=O)Nc1ccccc1/N=c1\cc(-c2ccc3c(c2)OCCO3)oc2c([N+](=O)[O-])cccc12
inhibition (MDA-MB-468; CCK-8; 1 µM): 1.9%

CCN(Cc1ccccc1)c1ccc(CO)c(Cl)c1
inhibition (RBE; ATP luminescence; 46 µM; 72 h): 57%

COc1ccc2/c(=N/c3ccccc3NC(=O)CN)cc(-c3ccc4c(c3)OCCO4)oc2c1
inhibition (MDA-MB-468; CCK-8; 1 µM): 15.2%

O=C(CCCCCCSc1ccc2ccccc2c1)NO
viability (HBL1; ATP luminescence; 1 µM; 5 days): 98.6%
